The record followed here is the RNAGym collection of RNA variant scans (doi:10.1126/science.aae0568).

The labels stand for the following.
B1: tRNA (parent)
chain: GUUCCGUUGGCGUAAUGGUAACGCGUCUCCCUCCUAAGGAGAAGACUGCGGGUUCGAGUCCCGUACGGAACG

This sample holds only a part of the variants without activity.

Variants of B1 are the subject of the data set. The data set is described as follows: yeast fitness relative to wild type (ratio to wild type); higher = fitter; tRNA-Arg(CCU), competitive growth, 37 C, YPD. Summed up: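 For this measurement, the tRNA-Arg(CCU) gene was varied by chemical synthesis at a 3% per-site mutation rate across 69 sites, and each variant was placed at the native genomic locus in Saccharomyces cerevisiae. The pooled strains went through a 24-hour competition in YPD at 37°C in six parallel replicates, with amplicons from start and end populations read by 100-nucleotide paired-end sequencing. Darwinian fitness relative to wild type followed from the change in each genotype's frequency. Genotypes needed ≥ 100 starting reads, and estimates < 0.5 were set to 0.5.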
On to GUUCCGUUGGCGUAAUGGUAACGGGUCUCUAUCCUAAGGAGAAGACUGCGGGUUCGAGUCCCGUACGGAACG [C24G C30U C31A], for which the yeast fitness is no more than 0.5.
Under GUUCCGUUGGCGUAAUGGUAAUGCGUCUCCCUCCUAAGGGGAAGACUGCGGGUUCGAGUCUCGUACGGAUCG [C22U A40G C61U A70U] stands 0.547; under GUUCCGUUGGCGUAGUGGUAACGCGUCUCCCUCCUAAGGAGAAGACUGCGGGUUCGAGUCCCGUAUGGAACG [A15G C66U], 0.887; under GUUCCGUUGGAGUAAUGGUAACGCGUCUCCCUCCUAAGGAGAAGACUGCGGGUUCGAGUCCGGUACGGAACG [C11A C62G], 0.552.
Then GUUCGGUUGGCGUAAUGGUAACGCGUCUCCCUCGUAAGGAGAAGACUGCGGGUUCGAGUCCUGUACGGAACG [C5G C34G C62U], with 0.531; and GUUCCGUUGGAGUAAUGGUAACGCGUCUCCCAUCUAAGGAGAAGACUGCGGGUUCGAGUCCCGUACGGAACG [C11A U32A C33U], with 0.548; and GUUCCGUUGGCCUAAUGGUAACGCGUCUCCCUCCUAAGGAGAAGACUGCGGGUUCGAGUCCCGUACCGAACG [G12C G67C], with 0.825.
Then GUUCCGUUGGCGUAAUGGUAACGCGUGUCCCUCCUAAGGAGAAGGCUGCGGGUUCGAGUCUCGUACGGUACG [C27G A45G C61U A69U], with no more than 0.5; and GUUCCGUUGGCGUAAUGGUAUCGCGUCUCCCUGCUAAGGAGGAAACUGCGGGUUCGAGUCUCGUAUGGAACG [A21U C33G A42G G44A C61U C66U], with no more than 0.5; and GUUCCGUUGGCGUAAUGGUAACGCGUCUCCCUCCUAAGGCGAAGAGUGCGGGUUCGAGUCCCGUACGGAACG [A40C C46G], with 0.975.
On to GUUCCGUUGGCGUCAUGGUAACGCGUGUCCCUCCUAAGGAGAAGACUGCGGGUUCGAGUCCCGUACGGUACG [A14C C27G A69U], for which the yeast fitness is 0.561.
Under GUUACGUUGGCGUUAUGGUAACGCGUCUCCCUCCUAAGGAGAAGACUGCGGGUUCGAGUCCCGUACGGAACG [C4A A14U] stands 0.698; under GUGCCGUUGGCGUAAUGGUAACGCGUCUCCCUCCUAAGGAGAAGAUUGCGGGUUCGAGUCCCGUACGGAACG [U3G C46U], 0.903.
Under GUUCUGUUGGCGUAUUGGUAACGCGUCUCCUUCCUAAGGAGAUGACUGUGGGUUCGAGUCCCGUACGGAACG [C5U A15U C31U A43U C49U] stands no more than 0.5; under GAUCCGUUGGCGUAAUGGUAACGCGUCUCCCUCCUAAGGACAAGACUGCCGGUUCGAGUCCGGUAGGGAACG [U2A G41C G50C C62G C66G], no more than 0.5.
Under GUCCCGUUGGCGUAAUGGUAACGCGUCUCCCUCCUAGGGAGCAGACUGCGGGUUCGAGUCCCGUCCGGCACG [U3C A37G A42C A65C A69C] stands no more than 0.5.
Consider GUUCCGUUGGCGUAAUGGUAACGCGUCUACCUCCUAAGGUGAAGCAUGAGGGUUCGGGUCCCGUACGGAACG [C29A A40U A45C C46A C49A A57G], for which the yeast fitness was no more than 0.5.
Under GUUCGGUUGGGGUAAUGGUAACGCGUCUCCCUCCUAAGGGGAAGACUGCGGGUUCGAGUGCCGUACGGAACG [C5G C11G A40G C60G] stands 0.588; under GUUCCGUUCCCGUAAUGGUAACGCGUCUCCCUCCUAAGGAGAAGACUGCGGGUUCGAGUCCCGUACGGGGCG [G9C G10C A69G A70G], no more than 0.5; under GUUCCGUUGGCCUAAUGGUAACGCGUCCCCCUCCAAAAGAGAAGAGUGCGGGUUCGAGUCCUGUACGGAACG [G12C U28C U35A G38A C46G C62U], no more than 0.5.
Under GUUCCGUUGGCGUAAUGGUAACGCGUCUCCCUCCUAAGGAGAAGACUGCGGGUUCGAGUCCCGUAAGGCACG [C66A A69C] stands 0.665.
Under GUUCCGUUGGCGUAAUGGUAACCCGUCUCCCUCCUAAGGAGAAGACUGCGGGUUCGAGUCUCGUACGGAUCG [G23C C61U A70U] stands 0.6.
On to GUUCCGUUGGCGUAAUGGUAACGCGUCUCCCUCGUAAGGAGAAGAAUGCGGGUUCGAGUCCUGUACGGAACG [C34G C46A C62U], for which the yeast fitness amounted to 0.541.
Then GUUCCGUUGGCGUAAUGGUAACGCCUCUCCCUCCUAAGGGGAAGACAGCGGGUUCGCGUCCCAUACGGAACG [G25C A40G U47A A57C G63A], with no more than 0.5.
Under GUUCCGUUGGUGUAAUGGUAACGCGUCUCCCUCCUAAGGAGAAGACUGCAGGUUCAAGUCCCGUACGGAACG [C11U G50A G56A] stands 0.781; under GUUUCGUUGGCGUAAUGGUAACGCGUCUCCCUCCUAAGGAGCAGACUGCGGGUUCGAGUCCCGUACGGAACG [C4U A42C], 0.912; under GUUCCGUUGGCGUAAUGGUAACGCCUCUCCGUCGUAAGGAGAAGACUGCGGGUUCGCGUCCCGUACGGAACG [G25C C31G C34G A57C], no more than 0.5.
Then GUUCCGUUGGCGUAAUAGUAAGGCGUAUCCCUCCUAAGGAGAAGUCUGCGGGUUCCAGUCCCCUACCGAACG [G17A C22G C27A A45U G56C G63C G67C], with no more than 0.5.
Consider GUUCGGUUGGCGUAAUGGUAACGUGUCUCCCUCCUAAGGAGAAGGCUGCGGGUUCGAGUCCCGUACGGAACG [C5G C24U A45G], for which the yeast fitness was determined as 0.799.
For the variant GUUCCGUUGGCGUAAUGGUACCGCGUUUCCCUCCUAAGGAGAAGACUGCGGGUUCGACUCCGGUACGGAACG [A21C C27U G58C C62G], the yeast fitness is no more than 0.5.
Then GUUCCGUUGGCGUAAUGGUACCGCGUCUCCCUCCUACGGAGAAGACUGCGGGUUAGAAUCCCGUACGGAACG [A21C A37C C55A G58A], with 0.515; and GUUCCGUUGGAGUAAUGGUAACGCGUCUCCCUCCUAAGGAGAAGACUGCGGGUUCGAGUCCCGAACGGAACG [C11A U64A], with 0.635; and GUUCCGUUAGUGUAAUGGUAACGCGUCUCCCUCCUCAGGAGAAGACUGCGGGUUCGAGUCCCGUACGCAACG [G9A C11U A36C G68C], with no more than 0.5.
Consider GGUACGUUGGCGUAACGGUAACGCGUCUCCCUCCUAAGGAGAAGACUGCGGGUUCGAGUCGCGUACGGAACG [U2G C4A U16C C61G], for which the yeast fitness amounted to 0.571.
Under GUUCCGUUGGUGUAAUGGUAACGCGUCUCCCUCCUGAGGAGAAAAUUGCGGGUUCGAGUCCCGUACGGAACG [C11U A36G G44A C46U] stands 0.993.
For GUACCGUUGGCGUAAUGGUAACGCGUCUCCCUCCUAAGGAGAAGACUGCGGGUUCGAGUCCCAUACGGAACG [U3A G63A], the yeast fitness amounted to 0.772.
In the case of GUUCCGUUGGCGUAAUGGUAACGCGUCUGCCUCCUAAGGAGAAGACUGGGGGUUCGGGUCCCGUACGGAACG [C29G C49G A57G], the yeast fitness amounted to 0.6.
